# This is one part of a sample in which hits are shown more often than they occur.
# H69AR growth 86K = growth inhibitors of human H69AR lung tumor cells; AID 598; viability, % at 10 µM; H69AR lung tumor viability, ATP luminescence, 72 h; hits give low values; 6% of 85,000 active;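 active = viability at or below 40%; inactive = viability above 40%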;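 note: multidrug resistant small cell line overexpressing MRP-1 efflux transporter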
# PTEN del growth = suppresses growth of cells with PTEN deletion; viability, % at 10 µM; 1.2% of 140,000 active; AID 827; HCT116 PTEN-null viability, CellTiter-Glo, 60 h; hits give low values;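 active = viability at or below a set limit, 4 SD under the median of all tested compounds, cut at about 3.7% in these data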;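 note: PTEN knockout HCT116 line with beta catenin targeted HCT116 as companion control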
# HCT116 bCat-KO = beta-catenin-lacking colon tumor cell growth suppression. HCT116 beta-catenin knockout viability, CellTiter-Glo, 60 h; hits give low values. viability, % at 10 µM. 1.5% of 140,000 active. AID 818;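 active = viability at or under a set limit, the compound median less 4 SD, cut at about 6% in these data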
# Fibroblast inh = blocks proliferation of human lung fibroblasts; AID 719; LL 47 human lung fibroblast viability, ATP luminescence; hits give low values; viability, % at 10 µM; 1.1% of 85,000 active;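 active = viability at or below 50% in the single dose screen; inactive = viability above 50%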;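 note: compound exposure lasted 72 h before the ATP readout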
#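 Test system: LL 47 human lung fibroblasts / Incubation: 72 h compound exposure at 37 °C after overnight plating / Technique: luminescent ATP detection, CellTiter-Glo / Compound dosing: 0.1% DMSO in all compound wells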
# HUVEC prolif 384 = inhibitors of human endothelial cell proliferation | HUVEC proliferation, CellTiter-Glo luminescence, 72 h; hits give low values | viability, % at 10 µM (by protocol) | 1.1% of 86,000 active;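 active = viability at or below 30%; inactive = viability above 30%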
# A number is an active result; n = inactive; x = not tested or not shown.
SMILES,H69AR growth 86K,PTEN del growth,HCT116 bCat-KO,Fibroblast inh,HUVEC prolif 384
CC1(C)Cc2c(sc3c4nnnn4c4nnnn4c23)CO1,2.5,n,n,n,n
COc1ccccc1CC(=O)Nc1ccc(-c2noc(COc3ccc(Cl)c(C)c3)n2)cc1,30,n,n,n,n
O=C(CC(=O)N1CCN(c2ccccn2)CC1)Nc1ccc2nc3n(c(=O)c2c1)CCCCC3,n,n,n,n,n
COc1cc(C(=O)Nc2cc(-c3ccccc3)[nH]n2)cc(OC)c1OC,25,n,n,n,n
Cc1ccc(SCC(=O)Nc2ccc(-c3nc4ccccc4[nH]3)cc2)cc1,x,n,n,x,x
CCNC(=O)c1cc2c(=O)n3cccc(C)c3nc2n(CCc2ccccc2)c1=N,n,n,4.8,n,n
CCOc1ccc(CC(=O)Nc2c(C(N)=O)oc3ccc(Br)cc23)cc1OCC,37,n,n,n,n
CCOC(=O)c1cc(C)nn1-c1nc(Cl)cc(OC)n1,x,n,n,x,x
CCC(C)Sc1nc2c([nH]c3ccccc32)c(=O)n1C (stereo not drawn),n,n,n,n,n
CCc1ccc(C(=O)CN(C#N)c2nc(C)cc(C)n2)cc1,n,n,n,n,n
CC(C)C1O/C(=N/C(=O)Nc2ccc(Cl)c(Cl)c2)NC1=O (stereo not drawn),11,n,n,n,n
CCOC(=O)/C=C/C(=O)Nc1ccccc1C(=O)NC1CCCCC1,x,n,n,x,x
Cc1ccc(C(=O)N2CCOCC2)cc1S(=O)(=O)Nc1cccc(C)c1C,n,n,n,n,n
COc1ccc(Cl)cc1NC(=O)c1ccco1,n,n,n,n,n
Cc1ccc(S(=O)(=O)Nc2cccc3ncccc23)s1,x,1.5,1.5,x,x
COc1ccccc1-c1nnc(SCC(=O)Nc2nc(-c3ccccc3)cs2)n1C,n,n,n,n,n
O=C(NCc1cccnc1)c1ccc(Cl)c(Cl)c1,n,n,n,n,n
Cc1cccc(NCc2ccccc2O)n1,n,n,n,n,n
Cc1cc2nc(NC3=NCN(CCCN4CCOCC4)CN3)nc(C)c2cc1C,n,x,x,x,n
CC1CCCN(S(=O)(=O)c2ccc(C(=O)Nc3nnc(-c4ccccc4Cl)o3)cc2)C1 (stereo not drawn),30.8,n,n,46.6,3.9
CCOC(=O)C(C)Oc1cccc2c(=O)n(CC(=O)NCc3ccc4c(c3)OCO4)ccc12 (stereo not drawn),30,n,n,n,n
Cc1cc2nnc(SCC(=O)NCc3cccs3)n2c2ccccc12,24,n,n,n,n
CCOC(=O)c1ccccc1NC(=O)CSc1nnnn1C,n,n,n,n,n
CCOc1ccc(C(=O)C(CN2CCOCC2)c2ccccc2)cc1 (stereo not drawn),x,2.7,3.1,x,x
Cc1cc(NS(=O)(=O)c2ccc(NC(=S)NC(=O)c3ccc(C(C)(C)C)cc3)cc2)no1,x,n,n,x,x
SMILES,H69AR growth 86K,PTEN del growth,HCT116 bCat-KO,Fibroblast inh,HUVEC prolif 384
CN(C)c1ccc(C(c2nnnn2CCOC(=O)Nc2ccc(Cl)cc2)N2CCOCC2)cc1 (stereo not drawn),n,n,n,n,n
O=C(CCN1C(=O)C2C3CC(C(Br)C3Br)C2C1=O)OCC(=O)c1ccccc1 (stereo not drawn),x,n,n,x,x
CC(=O)N1CCc2ccc(S(=O)(=O)N3CCN(C)CC3)cc21,x,n,n,x,x
CCCCn1c(N)c(N(CC)C(=O)CCc2ccccc2)c(=O)[nH]c1=O,x,n,n,x,x
CC(C)Oc1ccccc1C1CC(=O)Nc2cc3c(cc21)OCCO3 (stereo not drawn),27,n,n,n,n
Cc1ccc(S(=O)(=O)NCCCCCC(=O)Nc2cccc(C)c2)cc1,x,n,n,x,x
CCOC(=O)c1ccc2c(c1)nc(COc1ccc3ccccc3c1)n2CC,24,n,n,n,n
CC1CN(S(=O)(=O)c2ccc(C(=O)Nc3ccc(S(=O)(=O)Nc4ncccn4)cc3)cc2)CC(C)O1 (stereo not drawn),x,n,n,x,x
CN1/C(=C\C=Nc2ccc3ccccc3c2)C(C)(C)c2ccccc21,x,n,n,x,x
O=C(COC(=O)c1ccccc1NC(=O)c1ccco1)Nc1ccc2c(c1)OCO2,38,n,n,n,n
COc1ccc(OC)c(C2C=C(c3ccc(C)c(C)c3)Nc3nnnn32)c1 (stereo not drawn),14.5,n,n,n,n
Cc1nn(C)c(C)c1NC(=O)CSc1nc(C2CC2)nc2c1cnn2-c1ccccc1,n,1.2,1.3,43,n
CC(=O)NC1C(Oc2ccccc2C)OC2COC(c3ccco3)OC2C1O (stereo not drawn),x,n,n,x,x
CC1=C(CC(=O)c2ccccc2)C(=O)c2ccccc2C1=O,x,2.0,2.2,x,x
COCc1nnc(NC(=O)c2ccc(S(=O)(=O)N(C)C3CCCCC3)cc2)o1,25,n,n,n,n

# Screens as filed in PubChem.
